# “And” between values parts separate entries of the source, which are not always exact repeats. Equal values may be shown once. Read-outs that look alike come from different tables or passages of the source.
# How the values were obtained:
# SW620 xenografts = test: anti-tumour efficacy study, SW620 xenografts; type: in vivo, mice
# In short: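 Female athymic CD1-nu/nu mice with s.c. SW620, n = 5/group, treated once tumours were palpable (~5 × 5 mm, day 8-10). Controls: saline i.p. daily. Test compound 10 mg/kg i.p. for 5 days. Etoposide phosphate 11.35 mg/kg i.p. (10 mg/kg etoposide) daily × 5. Combination: test compound i.p. once or twice daily × 5, first dose just before etoposide. Caliper volume a²×b/2; median RTV (day 0 = 1); time to RTV4.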
# PI-3K δ = PI-3K δ (Homo sapiens, UniProt O00329); test: cell-free assay, PI-3K isoforms; type: biochemical; conditions: Supplementary Figure 1
# Chain of PI-3K δ (O00329 whole entry, species assumed, canonical isoform): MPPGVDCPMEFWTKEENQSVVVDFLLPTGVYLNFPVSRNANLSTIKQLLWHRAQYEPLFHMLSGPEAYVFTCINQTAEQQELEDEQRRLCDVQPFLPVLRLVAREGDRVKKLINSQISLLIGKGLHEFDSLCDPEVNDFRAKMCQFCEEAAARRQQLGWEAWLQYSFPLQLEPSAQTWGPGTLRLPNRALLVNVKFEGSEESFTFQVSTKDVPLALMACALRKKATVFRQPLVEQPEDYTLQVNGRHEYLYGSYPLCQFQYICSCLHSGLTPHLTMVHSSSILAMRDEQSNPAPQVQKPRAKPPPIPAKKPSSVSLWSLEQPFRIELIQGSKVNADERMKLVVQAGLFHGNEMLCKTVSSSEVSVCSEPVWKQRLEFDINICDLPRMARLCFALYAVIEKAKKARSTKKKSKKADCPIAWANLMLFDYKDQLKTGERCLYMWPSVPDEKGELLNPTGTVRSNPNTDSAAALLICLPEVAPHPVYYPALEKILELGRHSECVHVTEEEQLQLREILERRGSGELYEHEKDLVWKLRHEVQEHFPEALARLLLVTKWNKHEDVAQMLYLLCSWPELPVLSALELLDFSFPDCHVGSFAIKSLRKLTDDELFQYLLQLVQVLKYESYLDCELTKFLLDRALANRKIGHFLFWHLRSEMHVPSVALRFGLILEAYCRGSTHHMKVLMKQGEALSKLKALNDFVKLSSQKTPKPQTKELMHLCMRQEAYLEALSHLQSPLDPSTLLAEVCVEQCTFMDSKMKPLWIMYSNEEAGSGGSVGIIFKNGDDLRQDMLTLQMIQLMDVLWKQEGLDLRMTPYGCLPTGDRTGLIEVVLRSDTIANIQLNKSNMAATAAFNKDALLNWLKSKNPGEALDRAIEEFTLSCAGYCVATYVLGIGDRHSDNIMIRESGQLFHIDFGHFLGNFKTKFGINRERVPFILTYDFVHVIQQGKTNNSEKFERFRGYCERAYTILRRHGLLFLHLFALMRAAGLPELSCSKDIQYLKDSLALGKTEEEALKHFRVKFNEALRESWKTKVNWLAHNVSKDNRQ
# Chain of PI-3K δ (P27986 whole entry partner, species assumed, canonical isoform): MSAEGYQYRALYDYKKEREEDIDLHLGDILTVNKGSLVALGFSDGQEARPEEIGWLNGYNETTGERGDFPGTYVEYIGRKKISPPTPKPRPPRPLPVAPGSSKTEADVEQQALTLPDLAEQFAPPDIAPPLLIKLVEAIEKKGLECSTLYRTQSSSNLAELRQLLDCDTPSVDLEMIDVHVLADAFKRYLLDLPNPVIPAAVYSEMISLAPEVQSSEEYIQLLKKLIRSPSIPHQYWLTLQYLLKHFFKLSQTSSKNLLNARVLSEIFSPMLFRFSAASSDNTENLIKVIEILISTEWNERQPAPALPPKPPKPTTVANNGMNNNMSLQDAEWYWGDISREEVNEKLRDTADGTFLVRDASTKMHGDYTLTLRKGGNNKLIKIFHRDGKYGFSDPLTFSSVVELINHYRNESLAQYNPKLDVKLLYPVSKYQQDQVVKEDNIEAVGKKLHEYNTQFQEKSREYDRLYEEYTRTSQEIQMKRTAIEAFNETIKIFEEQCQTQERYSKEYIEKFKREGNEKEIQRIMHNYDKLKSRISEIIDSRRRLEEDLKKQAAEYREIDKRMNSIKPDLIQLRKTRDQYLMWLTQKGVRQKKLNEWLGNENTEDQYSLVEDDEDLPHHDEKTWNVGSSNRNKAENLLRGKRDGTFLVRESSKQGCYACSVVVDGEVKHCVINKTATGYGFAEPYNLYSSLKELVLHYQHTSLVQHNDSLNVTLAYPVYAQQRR
# LoVo cells [1] = test: cell growth inhibition, SRB assay, 5-day continuous exposure; type: cell-based, human
# In short: (§1)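 Human cancer cells in RPMI 1640 with 10% FBS, penicillin/streptomycin, at 37 °C and 5% CO2. Test compound (10 mM DMSO stock) given by continuous exposure for 5 days. Growth measured by SRB assay. […] Means ± SD of 3 independent experiments.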
# [2] = type: in vivo, mice; conditions: for concentration at 60 min / concentration at 120 min: female, CD1-nu/nu (athymic), mouse, intravenous, 12.5 mg/kg
# In short: (§2)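 Female athymic CD1-nu/nu mice kept in SPF isolators, bearing MCF7 or SW620 xenografts (650 mm³). Test compound 12.5 mg/kg i.v. in equimolar phosphoric acid/saline, pH 5. Tumours homogenised in PBS (1:3 w/v) on ice. Plasma and tumour concentrations by LC-MS/MS. Means ± SD of 3 mice per time point.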
# M059J cells = test: clonogenic survival assay, DNA-PKcs-deficient cells; type: cell-based, human; conditions: M059J
# In short: (§3)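 Human glioblastoma M059J cells (DNA-PKcs-deficient) and M059-Fus-1 cells (chromosome 8 transfected; G-418 200 μg/ml) in DMEM/10% FBS. Etoposide or doxorubicin alone or with 1 μM test compound, or test compound alone, for 16 h. Reseeded drug-free. Crystal violet colony counts after 10-14 days. Fold enhancement as survival ratio. Means ± SD, n = 3.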
# solubility = type: physicochemical; conditions: compared with NU7441
# SW620 cells = test: cell growth inhibition, SRB assay, 5-day continuous exposure; type: cell-based, human
# PI-3K [3] = test: PI-3K-dependent AKT phosphorylation; type: cell-based, human; conditions: read-out: IC50 PI-3K-mediated AKT phosphorylation; MCF7 cells, IGF-1 stimulated
# In short: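 MCF7 cells in RPMI 1640/10% FBS. Exposed to a concentration range of test compound for 1 h, then 50 ng/ml IGF-1 for 30 min. Western blot of AKT Ser473 relative to total AKT. Rise above unstimulated baseline in treated cells expressed as % of the rise in control cells. Mean of three independent experiments fitted to a sigmoidal dose-response curve for IC50.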
# [4] = type: in vivo, mice; conditions: for concentration at 60 min / concentration at 120 min: female, CD1-nu/nu (athymic), mouse, intravenous, 12.5 mg/kg; remark: listed apart in the source
# In short: as §2
# M059-Fus-1 cells = test: clonogenic survival assay, DNA-PKcs-proficient cells; type: cell-based, human
# In short: as §3
# MCF7 xenografts = test: anti-tumour efficacy study, MCF7 xenografts; type: in vivo; conditions: MCF7 tumour-bearing mice
# V3 cells = test: clonogenic survival assay, DNA-PKcs-deficient cells; type: cell-based, Chinese hamster
# In short: (§4)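 Chinese hamster ovary V3 cells (DNA-PKcs-deficient) and V3-YAC cells (human DNA-PKcs on YAC; kept under G-418 500 μg/ml) in RPMI 1640/10% FBS. Etoposide alone or with 1 μM test compound, or test compound alone, for 16 h. Reseeded drug-free. Crystal violet colony counts after 10-14 days. Fold enhancement as survival ratio. Means ± SD of 3 independent experiments.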
# LoVo cells [5] = test: clonogenic survival assay; type: cell-based, human
# In short: (§5)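 Cells in RPMI 1640/10% FBS were exposed in 6-well plates for 16 h to etoposide or doxorubicin with or without test compound (1 μM), or to test compound alone. Cells then harvested and reseeded in drug-free medium. Colonies stained with crystal violet after 10-14 days and counted automatically. Fold enhancement = survival with cytotoxic alone / survival with cytotoxic + 1 μM test compound. Means ± SD, n = 3.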
# MDA-MB-231 cells [6] = test: cell growth inhibition, SRB assay, 5-day continuous exposure; type: cell-based; conditions: Homo sapiens, MDA-MB-231, 120 h
# In short: as §1
# MCF7 cells [7] = test: as above; type: cell-based, human
# In short: as §1
# T47D cells = test: clonogenic survival assay; type: cell-based, human
# In short: as §5
# MCF7 cells [8] = test: clonogenic survival assay; type: cell-based, human; conditions: MCF7, 1 μM, 16 hr exposure, single agent
# In short: as §5
# PI-3K γ = PI-3K γ (Homo sapiens, UniProt P48736); test: cell-free assay, PI-3K isoforms; type: biochemical; conditions: Supplementary Figure 1
# Chain of PI-3K γ (P48736 whole entry, species assumed, canonical isoform): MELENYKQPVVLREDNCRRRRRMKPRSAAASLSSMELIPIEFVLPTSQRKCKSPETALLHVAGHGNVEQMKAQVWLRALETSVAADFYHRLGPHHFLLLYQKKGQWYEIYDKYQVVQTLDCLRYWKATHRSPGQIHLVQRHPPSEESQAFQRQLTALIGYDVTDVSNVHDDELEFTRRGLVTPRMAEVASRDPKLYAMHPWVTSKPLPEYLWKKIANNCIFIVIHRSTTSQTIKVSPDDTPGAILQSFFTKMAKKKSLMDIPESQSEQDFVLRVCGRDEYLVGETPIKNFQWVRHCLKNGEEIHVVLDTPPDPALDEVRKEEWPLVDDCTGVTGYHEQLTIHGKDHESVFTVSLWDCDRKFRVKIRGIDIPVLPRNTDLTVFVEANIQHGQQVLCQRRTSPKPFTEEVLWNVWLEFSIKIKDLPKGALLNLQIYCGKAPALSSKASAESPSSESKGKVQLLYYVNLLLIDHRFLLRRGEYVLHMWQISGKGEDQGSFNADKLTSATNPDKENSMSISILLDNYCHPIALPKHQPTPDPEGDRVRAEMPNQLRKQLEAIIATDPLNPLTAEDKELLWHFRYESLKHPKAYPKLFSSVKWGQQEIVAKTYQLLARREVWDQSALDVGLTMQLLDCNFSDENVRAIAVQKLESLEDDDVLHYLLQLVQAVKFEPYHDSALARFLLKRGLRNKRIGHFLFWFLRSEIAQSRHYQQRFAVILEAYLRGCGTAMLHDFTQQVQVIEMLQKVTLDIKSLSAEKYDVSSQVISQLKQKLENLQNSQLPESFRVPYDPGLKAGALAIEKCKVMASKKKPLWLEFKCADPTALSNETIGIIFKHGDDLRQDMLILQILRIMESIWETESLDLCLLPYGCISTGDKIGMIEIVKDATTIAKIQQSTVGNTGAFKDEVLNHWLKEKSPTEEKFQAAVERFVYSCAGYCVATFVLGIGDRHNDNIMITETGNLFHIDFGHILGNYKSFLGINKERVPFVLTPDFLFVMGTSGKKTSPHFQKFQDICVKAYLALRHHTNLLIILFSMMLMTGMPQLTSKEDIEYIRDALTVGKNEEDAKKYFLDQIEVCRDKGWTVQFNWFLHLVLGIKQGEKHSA
# MDA-MB-231 cells [9] = test: clonogenic survival assay; type: cell-based, human
# In short: as §5
# V3-YAC cells = test: clonogenic survival assay, DNA-PKcs-proficient cells; type: cell-based, Chinese hamster
# In short: as §4
# PI-3K [10] = test: PI-3K-dependent AKT phosphorylation; type: cell-based, human; conditions: SW620 cells
# [11] = 1 μM, 16 hr exposure, single agent
smiles,measurement,setting,value
"CCN1CCN(CC(=O)Nc2ccc(-c3cccc4c(=O)cc(N5CCOCC5)oc34)c3sc4ccccc4c23)CC1 [KU-0060648, 2-(4-ethylpiperazin-1-yl)-N-(4-(2-morpholino-4-oxo-4H-chromen-8-yl)dibenzo[b,d]thiophen-1-yl)acetamide]",maximum body weight loss,SW620 xenografts; SW620 tumour-bearing mice,no body weight loss
same,fold increase of etoposide-induced tumour growth delay,SW620 xenografts; in both SW620 and MCF7 xenografts,up to 4.5 fold
same,potency rank among the four PI-3K isoforms,PI-3K δ,greatest potency
same,"total cell growth over 5 days, of DMSO treated controls",LoVo cells [1]; 1 μM,10%
same,GI50,"LoVo cells [1]; Homo sapiens, 120 h",0.21 µM
same,inhibition at 1 µM,"LoVo cells [1]; Homo sapiens, 120 h, read-out: inhibition of cell growth",> 50%
same,concentration maintained in the tumour,"[2]; SW620 xenografts, 12.5 mg/kg i.v., for at least 4 hours",over 1 μM
same,concentration at 60 min,[2]; plasma,2100 ± 500 nM
same,concentration at 120 min,[2]; plasma,700 ± 200 nM
same,concentration at 60 min,[2]; tumour (SW620 xenograft),4900 ± 300 nM
same,concentration at 120 min,[2]; tumour (SW620 xenograft),2900 ± 400 nM
same,fold enhancement of doxorubicin cytotoxicity,M059J cells; 1 μM KU-0060648,1.4 fold
same,"reduction in cell viability, compound alone","M059J cells; 1 μM, 16 hours",< 5%
same,fold greater solubility,solubility,> 500 fold
same,GI50,"SW620 cells; Homo sapiens, SW-620, 120 h",0.95 µM
same,inhibition of cell growth,"SW620 cells; SW620, 1 μM, 5 days, 1 µM",> 50% and 50%
same,IC50,PI-3K [3],0.039 µM and 0.04 µM
same,concentration maintained in the tumour,"[4]; MCF7 xenografts, 12.5 mg/kg i.v., for at least 4 hours",over 1 μM
same,concentration at 60 min,[4]; plasma,1000 ± 600 nM
same,concentration at 120 min,[4]; plasma,800 ± 500 nM
same,concentration at 60 min,[4]; tumour (MCF7 xenograft),7000 ± 3800 nM
same,concentration at 120 min,[4]; tumour (MCF7 xenograft),4700 ± 1100 nM
same,fold enhancement of etoposide cytotoxicity,"M059-Fus-1 cells; M059-Fus-1, 1 μM KU-0060648, 16 hours",4 fold
same,fold enhancement of doxorubicin cytotoxicity,"M059-Fus-1 cells; M059-Fus-1, 1 μM KU-0060648, depending on the doxorubicin concentration",up to 32 fold
same,"reduction in cell viability, compound alone","M059-Fus-1 cells; M059-Fus-1, 1 μM, 16 hours",< 5%
same,maximum body weight loss,MCF7 xenografts,3%
same,fold enhancement of etoposide cytotoxicity,"V3 cells; V3, 1 μM KU-0060648, 16 hours",2.5 fold
same,"reduction in cell viability, compound alone","V3 cells; V3, 1 μM, 16 hours",< 15%
same,Fold enhancement of doxorubicin cytotoxicity (survival cytotoxic alone/survival cytotoxic + 1 μM KU-0060648),"LoVo cells [5]; 100 nM doxorubicin, 16 hr",73±29 fold
same,overall cell survival (clonogenic),LoVo cells [5]; [11],≥ 80%
same,GI50,MDA-MB-231 cells [6],1 µM
same,inhibition at 1 µM,MDA-MB-231 cells [6]; read-out: inhibition of cell growth,> 50%
same,GI50,"MCF7 cells [7]; Homo sapiens, MCF7, 120 h",0.27 µM
same,"total cell growth over 5 days, of DMSO treated controls","MCF7 cells [7]; MCF7, 1 μM",4%
same,inhibition of cell growth,"MCF7 cells [7]; MCF7, 1 μM, 5 days, 1 µM",> 95% and > 50%
same,Fold enhancement of doxorubicin cytotoxicity (survival cytotoxic alone/survival cytotoxic + 1 μM KU-0060648),"T47D cells; 100 nM doxorubicin, 16 hr",58±35 fold
same,overall cell survival (clonogenic),T47D cells; [11],≥ 80%
same,overall cell survival (clonogenic),MCF7 cells [8],≥ 80%
same,potency rank among the four PI-3K isoforms,PI-3K γ,least potency
same,Fold enhancement of doxorubicin cytotoxicity (survival cytotoxic alone/survival cytotoxic + 1 μM KU-0060648),"MDA-MB-231 cells [9]; MDA-MB-231, 100 nM doxorubicin, 16 hr",3.8±0.6 fold
same,overall cell survival (clonogenic),"MDA-MB-231 cells [9]; MDA-MB-231, 1 μM, 16 hr exposure, single agent",41%
same,fold enhancement of etoposide cytotoxicity,"V3-YAC cells; 1 μM KU-0060648, 16 hours",> 13 fold
same,"reduction in cell viability, compound alone","V3-YAC cells; 1 μM, 16 hours",< 15%
same,inhibition of AKT phosphorylation,PI-3K [10]; at 10 μM,42%
same,IC50,"PI-3K [10]; read-out: IC50 PI-3K-mediated AKT phosphorylation, IGF-1 stimulated",> 10 µM

# From article PMC3428850 (Molecular cancer therapeutics, 2012)
